Source: ChEMBL document CHEMBL1764949, “Microbial transformation of (+)-nootkatone and the antiproliferative activity of its metabolites” (2011)
In brackets after ≈: the same amount, converted by molar mass.

Columns and labels:
[1] = system: A549; assay: Antiproliferative activity against human A549 cells by […]; format: functional; settings: read-out: ID50 (the source's name)
How it was run: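 A549 human lung adenocarcinoma cells grown at 37 °C, 5% CO₂ in RPMI 1640+Opti-MEM (1:1) with 5% FBS, 2 mM glutamine, penicillin/streptomycin. Plated 10⁴ cells/well 24 h before dosing. Exposed 72 h to 0.1–100 µg/ml, ethanol vehicle. Cold 50% TCA fixation at 4 °C for 1 h, 0.4% SRB stain, OD 540 nm. ID₅₀ per experiment, mean ± SD. Triplicates, 3–5 experiments.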

[2] = system: HL-60; assay: Antiproliferative activity against human HL60 cells by MTT assay; format: functional; settings: read-out: ID50 (the source's name)
How it was run: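 HL-60 promyelocytic leukemia cells in suspension in RPMI 1640 with 10% FBS, 2 mM glutamine, 1 mM pyruvate, glucose, antibiotics, 37 °C, 5% CO₂. Plated 10⁴ cells/well 24 h before dosing. Exposed 72 h to 0.1–100 µg/ml, ethanol vehicle. MTT (5 mg/ml stock) added for the last 3–4 h. SDS/DMF lysis for 24 h, OD 570 nm. ID₅₀ mean ± SD. Triplicates, 3–5 experiments.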

SMILES | IC50 [1] [mg/L] | IC50 [2] [mg/L]
C[C@@H]1CC(=O)C=C2CC[C@@H]([C@@]3(C)CO3)C[C@]21C | 167 (≈ 713 µM) | 27.6 (≈ 118 µM)
C=C(C)[C@@H]1C[C@@H](O)C2=CC(=O)C[C@@H](C)[C@]2(C)C1 | 62.7 (≈ 268 µM) | 25.7 (≈ 110 µM)
C=C(CO)[C@@H]1CCC2=CC(=O)C[C@@H](C)[C@]2(C)C1 | 36 (≈ 154 µM) | 4.4 (≈ 18.8 µM)
C[C@@H]1CC(=O)C=C2[C@H](O)C[C@H]([C@@]3(C)CO3)C[C@]21C | 289 (≈ 1150 µM) | 345 (≈ 1380 µM)
C[C@@H]1CC(=O)C=C2CC[C@@H](C(C)(O)CO)C[C@]21C (some centres undefined) | 325 (≈ 1290 µM) | 284 (≈ 1130 µM)
C[C@@H]1CC(=O)C=C2CC[C@](O)(C(C)(O)CO)C[C@]21C (some centres undefined) | 290 (≈ 1080 µM) | 25.8 (≈ 96.1 µM)
C=C(C)[C@@H]1CCC2=CC(=O)C[C@@H](C)[C@]2(C)C1 [NOOTKATONE] | 58.4 (≈ 267 µM) | 4.27 (≈ 19.6 µM)
